From ChEMBL document CHEMBL1132993, “Novel benzofuran and benzothiophene biphenyls as inhibitors of protein tyrosine phosphatase 1B with antihyperglycemic properties” (J Med Chem, 2000)
Values belong to the compound of their own block, whether it stands above or below them.

Experiments:
[1] = target: T1, Tyrosine-protein phosphatase non-receptor type 1 (Homo sapiens) (UniProt P18031); assay: In vitro inhibitory activity against recombinant human Protein Tyrosine Phosphatase 1b at a concentration of 1 uM
T1 sequence (whole entry): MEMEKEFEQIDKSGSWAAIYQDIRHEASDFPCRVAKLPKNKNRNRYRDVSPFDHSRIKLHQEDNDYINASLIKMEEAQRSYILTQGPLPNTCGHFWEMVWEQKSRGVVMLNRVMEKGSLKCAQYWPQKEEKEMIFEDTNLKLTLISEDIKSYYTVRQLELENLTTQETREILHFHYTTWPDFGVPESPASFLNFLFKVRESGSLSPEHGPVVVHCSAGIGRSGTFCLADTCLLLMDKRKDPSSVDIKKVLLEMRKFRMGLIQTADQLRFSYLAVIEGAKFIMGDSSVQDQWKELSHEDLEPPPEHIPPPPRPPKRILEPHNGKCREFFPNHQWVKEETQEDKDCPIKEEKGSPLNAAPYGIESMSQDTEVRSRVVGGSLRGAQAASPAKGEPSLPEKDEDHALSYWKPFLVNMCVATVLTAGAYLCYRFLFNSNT
How it was run: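 Recombinant human PTP1B was preincubated 10 min at 37 °C with compound at 1 µM, then given 50 µM tri-phosphorylated insulin receptor dodecapeptide for 30 min at 37 °C. Liberated phosphate was measured by malachite green-molybdate absorbance at 650 nm, in quadruplicate. Values are inhibition expressed as percent of phosphatase control.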

[2] = target: T2, Tyrosine-protein phosphatase non-receptor type 1 (Homo sapiens, UniProt P18031); assay: in vitro inhibitory activity against recombinant human Protein Tyrosine Phosphatase 1b
T2 sequence (P18031 whole entry): T1 sequence (whole entry)
How it was run: (§1)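 Recombinant human PTP1B, diluted in pH 7.4 Tris-HCl/EDTA/β-mercaptoethanol buffer, preincubated 10 min at 37 °C with compound in HEPES pH 7.4. Substrate was the insulin receptor 1142-1153 dodecapeptide phosphorylated at Y1146/1150/1151, 50 µM final. Reaction ran 30 min at 37 °C. Released phosphate was read by malachite green-ammonium molybdate at 650 nm, in quadruplicate. IC50 came from four-parameter logistic regression.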

[3] = target: Dual specificity protein phosphatase 3 (Homo sapiens, UniProt P51452); assay: in vitro inhibitory activity against Dual specificity protein phosphatase 3
[4] = in vitro inhibitory activity against He-PTP
[5] = target: Receptor-type tyrosine-protein phosphatase F (Homo sapiens, UniProt P10586); assay: in vitro inhibitory activity against LAR
Mus musculus [6] = assay: percentage decrease in plasma glucose in the ob/ob mouse model at 100 mg/kg/day administered per orally; type: functional; conditions: route oral
How it was run: (§2)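 Genetically obese C57 B1/6J ob/ob diabetic mice, four to six per group, dosed orally once daily for 4 days. Plasma glucose is expressed as percent change relative to the vehicle-treated group, with p < 0.05 versus vehicle. Changes that are not significant are generally less than -15%. Ciglitazone served as the reference standard.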

[7] = in vitro inhibitory activity against PTP-a
Mus musculus [8] = assay: percentage decrease in plasma glucose in the ob/ob mouse model at 25 mg/kg/day administered per orally; type: functional; conditions: route oral; how it was run: as §2
Mus musculus [9] = assay: Percentage decrease in plasma glucose in the ob/ob mouse model at 100 mg/kg/day administered per orally; type: functional; conditions: route oral; how it was run: as §2
[10] = target: T2, Tyrosine-protein phosphatase non-receptor type 1; assay: In vitro inhibitory activity against human recombinant protein tyrosine phosphatase 1b (PTP1B)
How it was run: as §1, with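 “7.4.” for “7.4. Substrate was the insulin receptor 1142-1153 dodecapeptide phosphorylated at Y1146/1150/1151, 50 µM final.”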

Mus musculus [11] = assay: percentage decrease in plasma glucose in the ob/ob mouse model at 25 mg/Kg/day administered per orally; type: functional; how it was run: as §2
[12] = target: T1, Tyrosine-protein phosphatase non-receptor type 1 (Homo sapiens); conditions: 0.25 uM
[13] = target: T1, Tyrosine-protein phosphatase non-receptor type 1 (Homo sapiens); conditions: 0.1 uM

Chain of Receptor-type tyrosine-protein phosphatase F (P10586 whole entry): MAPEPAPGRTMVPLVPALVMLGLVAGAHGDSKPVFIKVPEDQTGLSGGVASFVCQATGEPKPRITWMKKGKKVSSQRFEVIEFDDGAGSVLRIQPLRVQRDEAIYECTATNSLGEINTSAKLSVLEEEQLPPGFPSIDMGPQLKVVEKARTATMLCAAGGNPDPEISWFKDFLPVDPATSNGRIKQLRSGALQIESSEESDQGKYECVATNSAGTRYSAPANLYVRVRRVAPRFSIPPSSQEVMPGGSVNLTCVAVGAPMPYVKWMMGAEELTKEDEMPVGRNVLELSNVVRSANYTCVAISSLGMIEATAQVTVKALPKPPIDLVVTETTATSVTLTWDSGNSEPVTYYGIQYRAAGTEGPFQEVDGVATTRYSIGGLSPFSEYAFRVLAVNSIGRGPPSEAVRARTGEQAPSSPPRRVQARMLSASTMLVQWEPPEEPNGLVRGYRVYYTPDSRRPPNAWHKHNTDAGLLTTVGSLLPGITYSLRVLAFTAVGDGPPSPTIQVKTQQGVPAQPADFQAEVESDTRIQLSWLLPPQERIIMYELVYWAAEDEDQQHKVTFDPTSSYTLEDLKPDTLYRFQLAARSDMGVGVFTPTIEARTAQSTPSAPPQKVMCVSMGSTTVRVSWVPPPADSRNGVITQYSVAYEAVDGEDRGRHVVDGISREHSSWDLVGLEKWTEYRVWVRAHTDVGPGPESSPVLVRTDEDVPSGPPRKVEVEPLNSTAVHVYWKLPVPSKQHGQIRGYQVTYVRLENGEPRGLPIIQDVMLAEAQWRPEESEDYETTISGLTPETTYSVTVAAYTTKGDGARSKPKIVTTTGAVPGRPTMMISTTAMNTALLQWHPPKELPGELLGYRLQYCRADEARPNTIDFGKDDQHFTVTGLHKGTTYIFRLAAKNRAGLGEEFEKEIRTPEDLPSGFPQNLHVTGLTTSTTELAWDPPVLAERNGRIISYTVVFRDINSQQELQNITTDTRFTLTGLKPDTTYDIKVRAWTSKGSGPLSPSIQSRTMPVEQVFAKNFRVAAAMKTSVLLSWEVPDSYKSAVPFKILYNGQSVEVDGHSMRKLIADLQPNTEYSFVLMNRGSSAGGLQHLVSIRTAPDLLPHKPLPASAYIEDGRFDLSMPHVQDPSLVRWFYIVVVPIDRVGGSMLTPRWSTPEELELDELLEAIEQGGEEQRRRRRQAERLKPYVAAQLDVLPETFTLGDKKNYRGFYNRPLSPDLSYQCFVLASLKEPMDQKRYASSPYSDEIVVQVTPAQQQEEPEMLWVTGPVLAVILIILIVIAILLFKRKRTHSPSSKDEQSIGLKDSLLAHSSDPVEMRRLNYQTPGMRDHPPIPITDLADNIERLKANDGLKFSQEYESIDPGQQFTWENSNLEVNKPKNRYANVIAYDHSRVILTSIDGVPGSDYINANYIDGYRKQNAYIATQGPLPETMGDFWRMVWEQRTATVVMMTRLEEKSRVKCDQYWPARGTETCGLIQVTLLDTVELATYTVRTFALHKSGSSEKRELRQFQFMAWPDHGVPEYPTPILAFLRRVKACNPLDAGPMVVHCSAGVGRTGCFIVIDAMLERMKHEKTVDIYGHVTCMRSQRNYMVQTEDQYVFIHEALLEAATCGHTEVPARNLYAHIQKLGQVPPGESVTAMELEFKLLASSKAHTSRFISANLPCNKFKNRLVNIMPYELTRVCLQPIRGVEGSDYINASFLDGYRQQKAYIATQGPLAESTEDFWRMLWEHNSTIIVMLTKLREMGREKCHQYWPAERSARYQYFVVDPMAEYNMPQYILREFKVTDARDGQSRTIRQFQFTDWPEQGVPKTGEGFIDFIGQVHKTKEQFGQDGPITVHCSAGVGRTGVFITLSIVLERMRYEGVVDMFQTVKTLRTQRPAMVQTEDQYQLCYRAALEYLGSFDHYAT
Chain of Dual specificity protein phosphatase 3 (P51452 whole entry): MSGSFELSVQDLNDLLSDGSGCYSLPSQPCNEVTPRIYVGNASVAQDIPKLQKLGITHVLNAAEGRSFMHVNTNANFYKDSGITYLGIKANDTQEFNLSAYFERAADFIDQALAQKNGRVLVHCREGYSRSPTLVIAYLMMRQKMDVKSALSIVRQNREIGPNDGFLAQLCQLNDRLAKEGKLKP

Average inhibition [1]: -19
SMILES: O=C(O)[C@@H](Cc1ccccc1)Oc1ccc(-c2ccc(-c3nc4cccnc4n3Cc3ccccc3)cc2)cc1

IC50 [2]: 920 nM
SMILES: O=C(O)CCC(=O)Nc1cc(-c2ccc(-c3c(Cc4ccccc4)oc4ccccc34)cc2)ccc1O

SMILES: O=C(O)[C@H](Cc1ccccc1)Oc1ccc(-c2ccc(-c3c(Cc4ccccc4)oc4ccccc34)cc2)cc1
IC50 [3]: 15900 nM
IC50 [4]: 7100 nM
IC50 [5]: 3250 nM
Decrease (Mus musculus [6]): 40%
IC50 [7]: 33700 nM
Decrease (Mus musculus [8]): 27%

SMILES: Cc1oc(-c2ccc(C(F)(F)F)cc2)nc1-c1ccc(-c2ccc(OCC(=O)O)cc2)cc1
Decrease (Mus musculus [9]): 40%
IC50 [10]: 800 nM

IC50 [2]: 460 nM
SMILES: O=C(O)/C=C\C(=O)Nc1cc(-c2ccc(-c3c(Cc4ccccc4)oc4ccccc34)cc2)ccc1O

SMILES: CC(Cc1ccccc1)(Oc1ccc(-c2ccc(-c3c(Cc4ccccc4)oc4ccccc34)cc2)cc1)C(=O)O (stereo not drawn)
Decrease (Mus musculus [6]): 28%
Decrease (Mus musculus [11]): 30%

SMILES: CCCCCCC(Oc1c(Br)cc(-c2ccc(-c3c(Cc4ccccc4)oc4ccccc34)cc2)cc1Br)C(=O)O (stereo not drawn)
Decrease (Mus musculus [11]): 27%
IC50 [10]: 23 nM

SMILES: O=C(O)[C@@H](Cc1ccccc1)Oc1ccc(-c2ccc(-c3c(Cc4ccc(O)cc4O)sc4ccccc34)cc2)cc1
Decrease (Mus musculus [11]): 20%
IC50 [10]: 120 nM

SMILES: O=C(O)[C@@H](Cc1ccccc1)Oc1ccc(-c2ccc(-c3c(C(O)c4ccccc4)oc4ccccc34)cc2)cc1 (stereo partly drawn)
Decrease (Mus musculus [6]): -1%
Decrease (Mus musculus [11]): 21%
IC50 [10]: 110 nM

Average inhibition [12]: -38
SMILES: O=C(O)[C@H](Cc1ccccc1)Oc1ccc(-c2ccc(-c3c(Cc4ccc(F)cc4)oc4ccccc34)cc2)cc1

SMILES: C[C@@H](Oc1ccc(-c2ccc(-c3c(Cc4ccccc4)oc4ccccc34)cc2)cc1)C(=O)O
Decrease (Mus musculus [6]): 39%
Decrease (Mus musculus [11]): -1%

Average inhibition [1]: -43
SMILES: Oc1c(Br)cc(-c2ccc(-c3c(Cc4ccccc4)oc4ccccc34)cc2)cc1Br

SMILES: COc1ccc(Cc2sc3ccccc3c2-c2ccc(-c3ccc(O[C@H](Cc4ccccc4)C(=O)O)cc3)cc2)cc1OC
Decrease (Mus musculus [11]): 24%
IC50 [10]: 120 nM

Average inhibition [1]: -59
SMILES: Oc1ccc(-c2ccc(-c3c(Cc4ccccc4)oc4ccccc34)cc2)cc1Br

Average inhibition [13]: -59
SMILES: CCCc1cc(-c2ccc(-c3c(Cc4ccccc4)oc4ccccc34)cc2)ccc1O[C@@H](Cc1ccccc1)C(=O)O
